Results from ChEMBL document CHEMBL1155436, “Phantasmidine: an epibatidine congener from the ecuadorian poison frog Epipedobates anthonyi” (J Nat Prod, 2010).
Calls of active or inactive are those of the source. The calls are words filed in the database; no cut-off is given here.

Experiments:
[1] = Selectivity of beta4 nAChR over beta2 nAChR
[2] = molecular target: T1, Neuronal acetylcholine receptor; alpha3/beta4 (Rattus norvegicus) (UniProt P04757+P12392); experiment: Agonist activity at rat alpha3beta4 nAChR expressed in HEK cells assessed as membrane depolarization after 1 hr by HPLC based fluorescence assay; type: functional, cell-based; details: HEK293
In short: (§1)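 Membrane potential assay in G418-selected KXR3β4R2, KXR4β4R1 or KXR4β2R2 lines on poly-D-lysine plates (DMEM, 10% FBS, near confluence). Cells washed in HBSS/HEPES pH 7.4 and loaded with no-wash dye 1 h dark at room temperature. Fractions reconstituted in HBSS/HEPES, added after 15 s basal, read 105 s. Nicotine (300 µM added solution) and KCl (160 mM) follow. Peak response normalised to KCl maximum after basal subtraction.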

[3] = molecular target: T2, Neuronal acetylcholine receptor; alpha3/beta4 (Homo sapiens) (UniProt P30926+P32297); experiment: Agonist activity at human alpha3beta4 nAChR in human IMR32 cells assessed as membrane depolarization after 1 hr by HPLC based fluorescence assay; type: functional, cell-based; details: IMR-32
In short: (§2)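 Membrane potential dye assay in native SH-SY5Y, IMR-32 or TE-671 cells. Cells grown near confluence on poly-D-lysine plates in DMEM with 10% FBS, washed in HBSS/20 mM HEPES pH 7.4, then loaded with dye 1 h in dark at room temperature. Ex 530/em 565 nm. Sequence: 15 s basal, HPLC fraction 105 s, 300 µM nicotine (added solution), 160 mM KCl (added solution). Response = basal-subtracted peak ÷ KCl maximum.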

[4] = molecular target: T2, Neuronal acetylcholine receptor; alpha3/beta4 (Homo sapiens); experiment: Agonist activity at human alpha3beta4 nAChR in human SH-SY5Y cells assessed as membrane depolarization after 1 hr by HPLC based fluorescence assay; type: functional, cell-based; in short: as §2
[5] = molecular target: T1, Neuronal acetylcholine receptor; alpha3/beta4 (Rattus norvegicus); experiment: Agonist activity at rat alpha3beta4 nAChR expressed in HEK cells assessed as elevation of intracellular calcium after 1 hr by HPLC based fluorescence assay; type: functional, cell-based; details: HEK293
[6] = molecular target: Neuronal acetylcholine receptor; alpha4/beta2 (Rattus norvegicus) (UniProt P09483+P12390); experiment: Agonist activity at rat alpha4beta2 nAChR expressed in HEK cells assessed as membrane depolarization after 1 hr by HPLC based fluorescence assay; type: functional, cell-based; details: HEK293; in short: as §1
[7] = molecular target: Acetylcholine receptor; alpha1/beta1/delta/gamma (Homo sapiens) (UniProt P02708+P07510+P11230+Q07001); experiment: Agonist activity at human alpha-1-beta-1-gamma-delta nAChR expressed in human TE671 cells assessed as membrane depolarization after 1 hr by HPLC based fluorescence assay; type: functional, cell-based; details: TE-671; in short: as §2
[8] = molecular target: Neuronal acetylcholine receptor; alpha4/beta4 (Rattus norvegicus) (UniProt P09483+P12392); experiment: Agonist activity at rat alpha4beta4 nAChR expressed in HEK cells assessed as membrane depolarization after 1 hr by HPLC based fluorescence assay; type: functional, cell-based; details: HEK293; in short: as §1
[9] = molecular target: Neuronal acetylcholine receptor; alpha4/beta2 (Homo sapiens) (UniProt P17787+P43681); experiment: Agonist activity at human alpha4beta2 nAChR expressed in human K177 cells assessed as membrane depolarization after 1 hr by HPLC based fluorescence assay; type: functional, cell-based

Row | SMILES | fold change (FC) [1] | Activity [2] | Activity [3] | Activity [4] | Activity [5] | further results
1 | c1cncc([C@H]2C[C@@H]3CC[C@H]2N3)c1 | 3 | – | – | – | – | –
2 | Clc1ccc(C2CC3CCC2N3)cn1 (stereo not given) | – | Active | Active | Active | Active | –
3 | Clc1ccc2c(n1)O[C@@]13CC[C@@H]1NC[C@@H]23 | – | Active | Active | Active | Active | Activity [6]: inactive; Activity [7]: inactive; Activity [8]: Active; Activity [9]: inactive
4 | Clc1ccc(C2=CCC[C@@H]3CC[C@H]2N3)cn1 | 3 | – | – | – | – | –
5 | O=C1NC[C@@]2(CN3CCC2CC3)O1 | > 20 | – | – | – | – | –
